The values that follow come from ChEMBL document CHEMBL4813926, “Auyuittuqamides A-D, Cyclic Decapeptides from Sesquicillium microsporum RKAG 186 Isolated from Frobisher Bay Sediment” (J Nat Prod, 2021).

Active and inactive are the calls of the source. No cut-off for these calls is given here. Where a SMILES comes first, the peptide text is derived from it. [ ]: non-standard residue; d: D form. NMeF = CN[C@@H](Cc1ccccc1)C(=O)O; NMeT = CN[C@H](C(=O)O)[C@@H](C)O; NMeV = CN[C@H](C(=O)O)C(C)C

One experiment has as its system Pseudomonas aeruginosa. The experiment can be described thus: Antimicrobial activity against Pseudomonas aeruginosa ATCC 14210 up to 128 uM measured after 22 hrs by CLSI protocol based microbroth dilution assay. The format is functional, organism-based. The following applies: dose microM <=128, time 22.0 hrs. In a few lines: (§1)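 96-well microbroth dilution run to CLSI standards. OD 600 nm read at time zero and at the end, after 22 h incubation at 37 °C, to give growth inhibition.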

Another experiment relates to Enterococcus faecium. The experiment can be described thus: Antimicrobial activity against vancomycin-resistant Enterococcus faecium EF379 up to 128 uM measured after 22 hrs by CLSI protocol based microbroth dilution assay. The format is functional, organism-based. The following applies: dose microM <=128, time 22.0 hrs. In a few lines:
(§2)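 CLSI broth microdilution in 96-well format. Growth inhibition was read as absorbance at 600 nm at time zero and after 22 h incubation at 37 °C.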

For the next experiment, the system named is Staphylococcus aureus. Briefly: Antimicrobial activity against methicillin-resistant Staphylococcus aureus ATCC 33591 up to 128 uM measured after 22 hrs by CLSI protocol based microbroth dilution assay. The format is functional, organism-based. To be noted: dose microM <=128, time 22.0 hrs. In a few lines: as §2
In the next experiment the test system is Keratinocyte. Briefly: Cytotoxicity against human epidermal keratinocytes assessed as reduction in cell viability measured after 24 hrs by Alamar blue assay. In kind it is cell-based. In outline: (§3)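 Cells in 96-well culture plates, in triplicate. Viability taken 24 h after treatment with Alamar Blue redox dye. Fluorescence read at 560/12 nm excitation and 590 nm emission, at time zero and 4 h after dye addition.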

Another experiment relates to Candida albicans. Briefly: Antifungal activity against Candida albicans ATCC 14035 up to 128 uM measured after 22 hrs by CLSI protocol based microbroth dilution assay. In kind it is functional, organism-based. To be noted: dose microM <=128, time 22.0 hrs. In outline: as §1
Experiment [1] can be described thus: Cytotoxicity against ER negative human HTB26 cells assessed as reduction in cell viability measured after 24 hrs by Alamar blue assay. In kind it is functional, cell-based. To be noted: HTB26, 24 h. In outline: as §3
Another experiment deals with Staphylococcus warneri. Briefly: Antimicrobial activity against Staphylococcus warneri ATCC 17917 up to 128 uM measured after 22 hrs by CLSI protocol based microbroth dilution assay. The following applies: dose microM <=128, time 22.0 hrs. In kind it is functional, organism-based. In a few lines:
as §1

The test system of another experiment is MCF7. The experiment can be described thus: Cytotoxicity against ER positive human MCF7 cells assessed as reduction in cell viability measured after 24 hrs by Alamar blue assay. In kind it is functional, cell-based. The following applies: MCF7, 24 h. In a few lines: as §3

For the molecule `CC[C@H](C)[C@@H]1NC(=O)CNC(=O)[C@H](Cc2ccccc2)N(C)C(=O)[C@H]([C@@H](C)CC)NC(=O)[C@H]([C@@H](C)O)N(C)C(=O)[C@H](CC(C)C)NC(=O)CNC(=O)[C@H](C(C)C)N(C)C(=O)[C@H]([C@@H](C)CC)NC(=O)[C@H](CO)NC1=O` (cyclo(GISI[NMeV]GL[NMeT]I[NMeF])), the result in the experiment with Pseudomonas aeruginosa, in the experiment with Enterococcus faecium, with Staphylococcus aureus, with Candida albicans and in the experiment with Staphylococcus warneri was inactive. For the same molecule, the IC50 (with Keratinocyte; in experiment [1]; in the experiment with MCF7) was above 10 µM throughout.
As for `CC[C@@H](C)[C@@H]1NC(=O)CNC(=O)[C@H](Cc2ccccc2)N(C)C(=O)[C@H](C(C)C)NC(=O)[C@H]([C@@H](C)O)N(C)C(=O)[C@H](CC(C)C)NC(=O)CNC(=O)[C@H](C(C)C)N(C)C(=O)[C@H](C(C)C)NC(=O)[C@H](CO)NC1=O`, the result in the experiment on Pseudomonas aeruginosa, in the experiment on Enterococcus faecium, in the experiment with Staphylococcus aureus, in the experiment with Candida albicans and in the experiment on Staphylococcus warneri was inactive. Also, the IC50 (in the experiment on Keratinocyte; in experiment [1]; with MCF7) was above 10 µM each time.
For `CC[C@H](C)[C@@H]1NC(=O)CNC(=O)[C@H](Cc2ccccc2)N(C)C(=O)[C@H]([C@@H](C)CC)NC(=O)[C@H]([C@@H](C)O)N(C)C(=O)[C@H](CC(C)C)NC(=O)CNC(=O)[C@H](C(C)C)N(C)C(=O)[C@H](C(C)C)NC(=O)[C@H](CO)NC1=O` (cyclo(GISV[NMeV]GL[NMeT]I[NMeF])), the result in the experiment with Pseudomonas aeruginosa, with Enterococcus faecium, in the experiment with Staphylococcus aureus, in the experiment with Candida albicans and in the experiment on Staphylococcus warneri was inactive. For the same molecule, the IC50 (in the experiment on Keratinocyte; in experiment [1]; in the experiment on MCF7) was above 10 µM each time.
`CC(C)C[C@@H]1NC(=O)CNC(=O)[C@H](C(C)C)N(C)C(=O)[C@H](C(C)C)NC(=O)[C@H](CO)NC(=O)[C@H](C(C)C)NC(=O)CNC(=O)[C@H](Cc2ccccc2)N(C)C(=O)[C@H](C(C)C)NC(=O)[C@H]([C@@H](C)O)N(C)C1=O` (cyclo(GL[NMeT]V[NMeF]GVSV[NMeV])): the result in the experiment on Pseudomonas aeruginosa, in the experiment on Enterococcus faecium, in the experiment on Staphylococcus aureus, with Candida albicans and in the experiment with Staphylococcus warneri was inactive. The IC50 (with Keratinocyte; in experiment [1]; with MCF7) was above 10 µM throughout.
